Series [1] has as its system 4T1 tumor-bearing mice. The series can be described thus: In vivo biological distribution analysis. Further details: species or system BALB/c mice. The settings on record: DiR 1 mg kg^−1 s.c. near the tumor, n = 3. Put shortly: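 4T1 tumor-bearing mice (tumor about 200 mm3) were randomised (n = 3) to free near-infrared dye DiR at 1 mg kg-1 or hydrogel-loaded DiR at the equivalent dose, injected s.c. near the tumor at 100 μL/20 g. Anaesthetised mice were imaged live at 1, 6, 12, 24, 48 and 96 h (λex 748 nm, λem 780 nm). At 96 h, mice were euthanised and organs collected.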

Series [2] has as its system 4T1 tumor-bearing mice. The series is described as follows: In vivo anti-tumor research in 4T1 tumor-bearing mice. Details: species or system BALB/c mice. The method in brief:
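Female BALB/c mice (6 weeks, 16–18 g) received 4T1 cells (1 × 10^7 cells per mL, 100 μL) s.c. into the right forelimb axilla. At about 100 mm3 tumor volume, mice were randomised (n = 5) to saline, free drug, or drug-loaded hydrogel (1 mg mL-1 drug : 20 mg mL-1 peptide). Dosing was s.c. near the tumor at 100 μL/20 g, giving […], on day 1. Weight and tumor volume were recorded. Tumors and organs were taken at day 7, formalin-fixed, H&E and TUNEL stained.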

Take `CCCCCCCCCCCCCCCCCCN1/C(=C/C=C/C=C/C=C/C2=[N+](CCCCCCCCCCCCCCCCCC)c3ccccc3C2(C)C)C(C)(C)c2ccccc21.[I-]` [DiR]: the “ex vivo fluorescence distribution in tumor and organs” value in the series with 4T1 tumor-bearing mice [1] (96 hours after administration) was “widespread fluorescence distribution”. Also, in the series with 4T1 tumor-bearing mice [1] (live imaging 1–96 hours), the “in vivo fluorescence over time” value was “rapidly decreased over time”.
Consider `COc1cccc2c1C(=O)c1c(O)c3c(c(O)c1C2=O)C[C@@](O)(C(=O)CO)C[C@@H]3O[C@H]1C[C@H](N)[C@H](O)[C@H](C)O1` [DOX, doxorubicin], for which, in the series on 4T1 tumor-bearing mice [2] (7 days, versus NS group, n = 5), the tumor growth inhibition entry is given as “significant tumor growth inhibition”. Further, the “body weight of mice at start” value in the series with 4T1 tumor-bearing mice [2] (day 1, s.c. near the tumor, DOX 1 mg mL^−1, 100 μL/20 g, n = 5) was 18.8 g. In addition, the “histology of major organs (H&E)” value in the series with 4T1 tumor-bearing mice [2] (heart, liver, spleen, lung, kidney after 7 days of treatment) is “significant necrosis of heart and liver cells”. For the same molecule, the “body weight of mice at end” value with 4T1 tumor-bearing mice [2] (within 7 days, s.c. near the tumor, DOX 1 mg mL^−1, 100 μL/20 g, n = 5) was 16.9 g.
